According to ChEMBL document CHEMBL1136807, “CC-1065 analogues bearing different DNA-binding subunits: synthesis, antitumor activity, and preliminary toxicity study” (J Med Chem, 2003):

Tests used:
L1210 = assay: Compound was tested in vitro against L1210 leukemia cells; type: functional, cell-based; conditions: Mus musculus
Outline: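 L1210 murine leukemia cells exposed to drug for 48 h; IC50 reported in nM.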

Mus musculus [1] = assay: Days until first mouse died treated with 100 […] compound; type: functional
Outline: (§1)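 Delayed-toxicity study in non-tumor-bearing BDF1 mice: single ip dose given on day 0, then animals observed for up to 180 days. Recorded the day the first mouse died and the number of mice alive on day 180, with 6–8 mice per group.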

Mus musculus [2] = assay: Increase in life span of mice bearing L1210 leukemia after administration of 70 […] compound; toxic; type: functional, organism-based; design: dose 70 […]
Mus musculus [3] = assay: Increase in life span of mice bearing L1210 leukemia after administration of 25 […] compound; type: functional
Outline: (§2)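 In vivo antitumor test in mice bearing L1210 leukemia, read out as increase in life span (ILS). Body weight was monitored. The optimal dose was defined as the dose giving the best antitumor efficacy with body weight loss ≤15%.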

Mus musculus [4] = assay: Increase in life span of mice bearing L1210 leukemia after administration of 42 […] compound; type: functional; outline: as §2
Mus musculus [5] = assay: Number of mice bearing L1210 leukemia that survived after 30 days, after administration of 25 […] compound; type: functional; outline: as §2
Mus musculus [6] = assay: Number of mice bearing L1210 leukemia that survived after 30 days, after administration of 70 […] compound; type: functional; outline: as §2
Mus musculus [7] = assay: Number of mice surviving on day 180 treated with 100 […] compound; 4/8; type: functional, organism-based
Mus musculus [8] = assay: Weight change in mice bearing L1210 leukemia after administration of 25 […] compound; type: functional
Mus musculus [9] = assay: Weight change in mice bearing L1210 leukemia after administration of 42 […] compound; type: functional
Mus musculus [10] = assay: Weight change in mice bearing L1210 leukemia after administration of 70 […] compound; type: functional
Mus musculus [11] = assay: Number of mice bearing L1210 leukemia that survived after 30 days, after administration of 42 µg/kg compound
Mus musculus [12] = assay: Increase in life span of mice bearing L1210 leukemia after administration of 70 mg/kg compound; type: functional; outline: as §2
Mus musculus [13] = assay: Number of mice surviving on day 180 treated with 100 […] compound; 2/8; type: functional, organism-based; outline: as §1
Mus musculus [14] = assay: Days until first mouse died treated with 1000 […] compound; type: functional; outline: as §1
Mus musculus [15] = assay: Increase in life span of mice bearing L1210 leukemia after administration of 500 […] compound; type: functional; outline: as §2
Mus musculus [16] = assay: Increase in life span of mice bearing L1210 leukemia after administration of 1000 […] compound; type: functional; outline: as §2
Mus musculus [17] = assay: Increase in life span of mice bearing L1210 leukemia after administration of 250 […] compound; type: functional; outline: as §2
Mus musculus [18] = assay: Number of mice bearing L1210 leukemia that survived after 30 days, after administration of 1000 […] compound; type: functional; outline: as §2
Mus musculus [19] = assay: Number of mice bearing L1210 leukemia that survived after 30 days, after administration of 250 […] compound; type: functional; outline: as §2
Mus musculus [20] = assay: Number of mice surviving on day 180 treated with 2000 […] compound; 0/6; type: functional, organism-based
Mus musculus [21] = assay: Days until first mouse died treated with 2000 […] compound; type: functional; outline: as §1
Mus musculus [22] = assay: Weight change in mice bearing L1210 leukemia after administration of 250 […] compound; type: functional
Mus musculus [23] = assay: Weight change in mice bearing L1210 leukemia after administration of 500 […] compound; type: functional
Mus musculus [24] = assay: Weight change in mice bearing L1210 leukemia after administration of 1000 […] compound; type: functional
Mus musculus [25] = assay: Number of mice bearing L1210 leukemia that survived after 30 days, after administration of 500 µg/kg compound
Mus musculus [26] = assay: Increase in life span of mice bearing L1210 leukemia after administration of 100 […] compound; type: functional; outline: as §2
Mus musculus [27] = assay: Days until first mouse died treated with 100 […] compound; no death; type: functional, organism-based
Mus musculus [28] = assay: Increase in life span of mice bearing L1210 leukemia after administration of 67 […] compound; type: functional; outline: as §2
Mus musculus [29] = assay: Increase in life span of mice bearing L1210 leukemia after administration of 45 […] compound; type: functional; outline: as §2
Mus musculus [30] = assay: Number of mice bearing L1210 leukemia that survived after 30 days, after administration of 100 […] compound; type: functional; outline: as §2
Mus musculus [31] = assay: Number of mice bearing L1210 leukemia that survived after 30 days, after administration of 67 […] compound; type: functional; outline: as §2
Mus musculus [32] = assay: Number of mice surviving on day 180 treated with 100 […] compound; 8/8; type: functional, organism-based
Mus musculus [33] = assay: Weight change in mice bearing L1210 leukemia after administration of 100 […] compound; type: functional
Mus musculus [34] = assay: Weight change in mice bearing L1210 leukemia after administration of 45 […] compound; type: functional
Mus musculus [35] = assay: Weight change in mice bearing L1210 leukemia after administration of 67 […] compound; type: functional
Mus musculus [36] = assay: Number of mice bearing L1210 leukemia that survived after 30 days, after administration of 45 µg/kg compound

CC(=O)Nc1ccc2oc(C(=O)Nc3ccc4[nH]c(C(=O)N5C[C@@H](CCl)c6c5cc(O)c5ccccc65)cc4c3)cc2c1
IC50 (L1210): 0.65 nM
Days (Mus musculus [1]): 8
ILS (Mus musculus [2]): Toxic
ILS at 25 mg/kg (Mus musculus [3]): 120%
ILS at 42 mg/kg (Mus musculus [4]): 67%
Survivors (Mus musculus [5]): 1
Survivors (Mus musculus [6]): 0
No. of mice (Mus musculus [7]): Mice surviving 4/8
Weight change (Mus musculus [8]): 12%
Weight change (Mus musculus [9]): -7%
Weight change (Mus musculus [10]): -18%
Survivors (Mus musculus [11]): 0

CC(=O)Nc1ccc2[nH]c(C(=O)Nc3ccc4[nH]c(C(=O)N5C[C@@H](CCl)c6c5cc(O)c5ccccc65)cc4c3)cc2c1
IC50 (L1210): 1.2 nM
Days (Mus musculus [1]): 49
ILS (Mus musculus [12]): 80%
ILS at 25 mg/kg (Mus musculus [3]): 173%
ILS at 42 mg/kg (Mus musculus [4]): 133%
Survivors (Mus musculus [5]): 1
Survivors (Mus musculus [6]): 0
No. of mice (Mus musculus [13]): Mice surviving 2/8
Weight change (Mus musculus [8]): 7%
Weight change (Mus musculus [9]): 5%
Weight change (Mus musculus [10]): -6%
Survivors (Mus musculus [11]): 0

CC(=O)Nc1cc(C(=O)Nc2cc(C(=O)N3CC(CCl)c4c3cc(O)c3ccccc43)n(C)c2)n(C)c1 (racemic)
IC50 (L1210): 44 nM
Days (Mus musculus [14]): 60
ILS at 500 mg/kg (Mus musculus [15]): 31%
ILS at 1000 mg/kg (Mus musculus [16]): 77%
ILS at 250 mg/kg (Mus musculus [17]): 31%
Survivors (Mus musculus [18]): 0
Survivors (Mus musculus [19]): 0
No. of mice (Mus musculus [20]): Mice surviving 0/6
Days until first death (Mus musculus [21]): 29 days
Weight change (Mus musculus [22]): 7%
Weight change (Mus musculus [23]): 5%
Weight change (Mus musculus [24]): -6%
Survivors (Mus musculus [25]): 0

O=C(Nc1ccc2[nH]c(C(=O)N3CC(CCl)c4c3cc(O)c3ccccc43)cc2c1)c1cc2cc(F)ccc2[nH]1 (racemic)
IC50 (L1210): 0.29 nM
ILS at 100 mg/kg (Mus musculus [26]): 158%
Days (Mus musculus [27]): No death
ILS at 67 mg/kg (Mus musculus [28]): 160%
ILS at 45 mg/kg (Mus musculus [29]): 137%
Survivors (Mus musculus [30]): 0
Survivors (Mus musculus [31]): 0
No. of mice (Mus musculus [32]): Mice surviving 8/8
Weight change (Mus musculus [33]): -7%
Weight change (Mus musculus [34]): 2%
Weight change (Mus musculus [35]): -2%
Survivors (Mus musculus [36]): 0

CC(=O)Nc1ccc2oc(C(=O)Nc3ccc4[nH]c(C(=O)N5CC(CCl)c6c5cc(O)c5ccccc65)cc4c3)cc2c1 (racemic)
IC50 (L1210): 1.2 nM
